Legend:
MCF7 [1] = assay: Growth-Inhibitory activity against MCF-7 Cells in the presence of S-9 Mix; format: functional, cell-based; conditions: Homo sapiens
How it was run: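 MCF-7 cells were exposed to compound for 6 days and counted with a microcell counter. S-9 mix was in the medium at 0.125% of a 30% S-9 mix solution. That solution was made from rat liver S-9, glucose 6-phosphate, β-NADPH, 20 mM HEPES, 50 mM MgCl2, 330 mM KCl and water.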

MCF7 [2] = assay: Growth-Inhibitory activity against MCF-7 Cells in the absence of S-9 Mix; format: functional, cell-based, Homo sapiens
How it was run: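 MCF-7 cells were exposed to compound for 6 days in medium without S-9 mix, and cells were counted with a microcell counter.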

ACHN = assay: In vitro Growth Inhibitory activity against ACHN Human kidney cancer cell line; format: functional, cell-based
How it was run: (§1)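 Cells were grown with 10% FBS. Seeding per well was 3 × 10^3 for Ishikawa, 5 × 10^3 for Hep-G2, 2.5 × 10^3 for WiDr and 1.5 × 10^3 for ACHN. Exposure lasted 6 days, followed by microcell-counter cell counts.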

A-431 = assay: In vitro Growth Inhibitory activity against A431 Human vulva cancer cell line; format: functional, cell-based
How it was run: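 A431 was seeded at 1.5 × 10^3 cells/well in Dulbecco's modified Eagle's medium with FBS, treated for 6 days, and counted with a microcell counter.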

A2780 = assay: In vitro Growth Inhibitory activity against A2780 Human ovarian cancer cell line; format: functional, cell-based
How it was run: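 A2780 was seeded at 1 × 10^3 cells/well in RPMI 1640 with 5% FBS, exposed to compound for 6 days, and counted with a microcell counter.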

HepG2 = assay: In vitro Growth Inhibitory activity against HepG2 Human liver cancer cell line; format: functional, cell-based; how it was run: as §1
Ishikawa = assay: In vitro Growth Inhibitory activity against Ishikawa Human endometrial cancer cell line; format: functional, cell-based; how it was run: as §1
MKN-28 = assay: In vitro Growth Inhibitory activity against MKN Human stomach cancer cell line; format: functional, cell-based
How it was run: (§2)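 Cells were grown in RPMI 1640 with 10% FBS. Seeding per well was 3 × 10^3 for T-47D and OVCAR-3, and 1.5 × 10^3 for MKN-28 and PSN-1. Compound exposure lasted 6 days, and cells were counted with a microcell counter.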

MDA-MB-453 = assay: In vitro Growth Inhibitory activity against MD-453 Human breast cancer cell line; format: functional, cell-based
How it was run: (§3)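 Each cell line was treated for 6 days, and growth was read by counting cells with a microcell counter.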

MCF7 [3] = assay: In vitro Growth Inhibitory activity against MCF-7 Human breast cancer cell line; format: functional, cell-based; how it was run: as §3
OVCAR-3 = assay: In vitro Growth Inhibitory activity against OVCAR-3 Human ovarian cancer cell line; format: functional, cell-based; how it was run: as §2
PSN1 = assay: In vitro Growth Inhibitory activity against PSN-1 Human pancreas cancer cell line; format: functional, cell-based; how it was run: as §2
SK-BR-3 = assay: In vitro Growth Inhibitory activity against SK-BR-3 Human breast cancer cell line; format: functional, cell-based
How it was run: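 SK-BR-3 was seeded at 1 × 10^4 cells/well in McCoy's 5a with 10% FBS, treated for 6 days, and counted with a microcell counter.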

T47D = assay: In vitro Growth Inhibitory activity against T-47D Human breast cancer cell line; format: functional, cell-based; how it was run: as §2
WiDr = assay: In vitro Growth Inhibitory activity against WiDr Human colon cancer cell line; format: functional, cell-based; how it was run: as §1

Row | Compound | IC50 (MCF7 [1]) [nM] | IC50 (MCF7 [2]; Homo sapiens, MCF7) [nM] | other results
1 | Nc1ccc(-c2cc(=O)c3c(N)ccc(Cl)c3o2)cc1 | 250 | 9.8 | –
2 | Nc1ccc(-c2cc(=O)c3c(N)ccc(O)c3o2)cc1 | 16000 | 5300 | –
3 | Nc1ccc(-c2cc(=O)c3c(N)c(Br)cc(Br)c3o2)cc1 | – | 6300 | –
4 | COc1ccc(N)c2c(=O)cc(-c3ccc(N)cc3)oc12 | – | 21000 | IC50 (MCF7 [2]; mcf7): 19000 nM
5 | Cc1ccc(N)c2c(=O)cc(-c3ccc(N)c(F)c3)oc12 | 180 | 15 | –
6 | Nc1ccc(-c2cc(=O)c3c(N)cccc3o2)cc1 | 210 | 7.3 | –
7 | Nc1ccc(-c2cc(=O)c3c(N)c(Cl)cc(Cl)c3o2)cc1 | 610 | 53 | –
8 | Cc1cc(C)c2oc(-c3ccc(N)c(F)c3)cc(=O)c2c1N | 110 | 36 | –

These reach a lower IC50 (MCF7 [2]; Homo sapiens, MCF7). Values come first.

Row | IC50 (MCF7 [1]) [nM] | IC50 (MCF7 [2]; Homo sapiens, MCF7) [nM] | Compound | other results
9 | 170 | 6.9 | Nc1ccc(-c2cc(=O)c3c(N)ccc(F)c3o2)cc1 | –
10 | 25 | 1.2 | Nc1ccc(-c2cc(=O)c3c(N)c(F)cc(F)c3o2)cc1F | IC50 (ACHN): > 1000 nM; IC50 (A-431): > 1000 nM; IC50 (A2780): 1.3 nM; IC50 (HepG2): 2.8 nM; IC50 (Ishikawa): 13 nM; IC50 (MKN-28): > 1000 nM; IC50 (MDA-MB-453): > 1000 nM; IC50 (MCF7 [3]): 1.2 nM; IC50 (OVCAR-3): 14 nM; IC50 (PSN1): > 1000 nM; IC50 (SK-BR-3): 2.5 nM; IC50 (T47D): 31 nM; IC50 (WiDr): > 1000 nM
11 | > 10000 | 3.9 | Nc1ccc(-c2cc(=O)c3c(N)c(Cl)ccc3o2)cc1 | –
12 | 130 | 4.4 | Nc1ccc(-c2cc(=O)c3c(N)c(F)ccc3o2)cc1 | –
13 | 89 | 4 | Nc1c(F)cc(-c2cc(=O)c3c(N)c(F)cc(F)c3o2)cc1F | –
14 | 46 | 6 | Nc1ccc(-c2cc(=O)c3c(N)c(F)cc(F)c3o2)cc1 | –

From ChEMBL document CHEMBL1130063, “Design and synthesis of potent antitumor 5,4'-diaminoflavone derivatives based on metabolic considerations” (J Med Chem, 1997)
